Results as given in ChEMBL document CHEMBL1129442, “Synthesis and structure-activity relationship of pyrazolo[3,4-d]pyrimidines: potent and selective adenosine A1 receptor antagonists” (J Med Chem, 1996).

Assays:
Adenosine receptor A1 = biological target: T1, Adenosine receptor A1 (Rattus norvegicus, UniProt P25099); assay: Displacement of [3H]N6-PIA from Adenosine A1 receptor from rat whole brain
T1 sequence (P25099 whole entry): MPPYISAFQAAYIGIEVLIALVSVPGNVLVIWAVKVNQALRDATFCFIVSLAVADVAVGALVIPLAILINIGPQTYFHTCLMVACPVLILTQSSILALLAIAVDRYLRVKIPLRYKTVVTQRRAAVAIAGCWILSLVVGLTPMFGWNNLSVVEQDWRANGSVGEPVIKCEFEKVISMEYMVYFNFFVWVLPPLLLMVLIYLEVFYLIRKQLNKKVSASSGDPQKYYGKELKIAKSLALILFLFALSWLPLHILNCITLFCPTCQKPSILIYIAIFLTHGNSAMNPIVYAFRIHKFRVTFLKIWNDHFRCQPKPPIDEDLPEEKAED
How it was run: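 Rat whole-brain membranes (100 µg, pretreated with 0.1 U/mg adenosine deaminase, 10 min, 37 °C) incubated 90 min at 25 °C with 1 nM (R)-[3H]-N6-PIA in 50 mM Tris-HCl pH 7.4. Test compound given at ≥12 concentrations, final Me2SO 1%, 2% or 5%. Nonspecific binding defined with 10 µM 2-chloroadenosine. Bound ligand collected by filtration on glass fiber filters. Ki derived from IC50 via Cheng-Prusoff (Kd 1 nM). At least two experiments in duplicate, mean ± SEM.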

Adenosine receptor A2a = Adenosine receptor A2a (Rattus norvegicus, UniProt P30543); assay: Inhibition of [3H]CGS-21680 binding to Adenosine A2A receptor of rat striatal membranes; assay type: cell membranes, Membrane
Chain of Adenosine receptor A2a (P30543 whole entry): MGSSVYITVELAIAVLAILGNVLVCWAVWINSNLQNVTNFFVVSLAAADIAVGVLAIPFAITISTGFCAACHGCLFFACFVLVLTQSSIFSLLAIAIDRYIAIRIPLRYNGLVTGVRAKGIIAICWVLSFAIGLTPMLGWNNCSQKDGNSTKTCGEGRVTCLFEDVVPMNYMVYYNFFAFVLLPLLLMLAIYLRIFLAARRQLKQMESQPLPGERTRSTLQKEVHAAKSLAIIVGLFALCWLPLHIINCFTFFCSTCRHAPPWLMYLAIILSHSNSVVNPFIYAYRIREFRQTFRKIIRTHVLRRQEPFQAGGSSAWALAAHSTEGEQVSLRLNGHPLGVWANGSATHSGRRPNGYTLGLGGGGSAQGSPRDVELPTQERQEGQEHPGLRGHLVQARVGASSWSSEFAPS
How it was run: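 Rat striatal membranes (150 µg, adenosine deaminase-pretreated) incubated 120 min at 25 °C with 5 nM [3H]CGS 21680 in 50 mM Tris-HCl, 10 mM MgCl2, pH 7.4. Test compound given at ≥12 concentrations, final Me2SO 1%, 2% or 5%. Nonspecific binding defined with 20 µM 2-chloroadenosine. Bound ligand filtered as for the A1 assay. Ki derived from IC50 via Cheng-Prusoff (Kd 14.9 nM). At least two experiments in duplicate, mean ± SEM.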

[1] = biological target: Adenosine receptors; A1 & A2a (Rattus norvegicus) (UniProt P25099+P30543); assay: Ratio of Binding Constants for adenosine A2A and A1 receptors; assay type: protein assay
Chain of Adenosine receptors; A1 & A2a (Rattus norvegicus) (P30543 whole entry, looked up, one chain of several): as the sequence (P30543 whole entry) above

[2] = biological target: Adenosine receptor A2a (Rattus norvegicus) (UniProt P30543); assay: Percent inhibition of [3H]CGS-21680 binding to Adenosine A2A receptor rat striatal membranes; assay type: cell membranes; conditions: Membrane, concentration not given here
Chain of Adenosine receptor A2a (Rattus norvegicus) (P30543 whole entry): as above

Structure (SMILES)	Ki (Adenosine receptor A1) [nM]	Ki (Adenosine receptor A2a) [nM]	Ratio [1]	inhibition [2] [%]
CCCC(Sc1nc2c(cnn2-c2ccccc2)c(=S)[nH]1)C(N)=O (centres undefined)	56.3	4450	–	–
CCCCC(Sc1nc(SC)c2cnn(-c3ccccc3)c2n1)C(N)=O (centres undefined)	6.81	–	> 5900	12
CC(C)C(Sc1nc(N)c2cnn(-c3ccccc3)c2n1)C(N)=O (centres undefined)	2.73	147	54	–
CCCCC(Sc1nc(NC)c2cnn(-c3ccccc3)c2n1)C(N)=O (centres undefined)	0.745	247	332	–
CCC(Sc1nc(SC)c2cnn(-c3ccccc3)c2n1)C(N)=O (centres undefined)	8.4	796	95	–
CCCCC(Sc1nc(N)c2cnn(-c3ccccc3)c2n1)C(N)=O (centres undefined)	0.939	88.3	94	–
CCCC(Sc1nc(SC)c2cnn(-c3ccccc3)c2n1)C(N)=O (centres undefined)	7.55	4380	580	–
CCC(Sc1nc(N)c2cnn(-c3ccccc3)c2n1)C(N)=O (centres undefined)	1.56	44.5	29	–
CC(C)C(Sc1nc2c(cnn2-c2ccccc2)c(=S)[nH]1)C(N)=O (centres undefined)	256	–	–	–
CCCC(Sc1nc(S)c2cnn(-c3ccccc3)c2n1)C(N)=O (centres undefined)	–	–	79	–
CSc1nc(SC(C(N)=O)C(C)C)nc2c1cnn2-c1ccccc1 (centres undefined)	15.7	–	> 1300	37
CC(C)C(Sc1nc(S)c2cnn(-c3ccccc3)c2n1)C(N)=O (centres undefined)	–	–	> 78	44
CCCC(Sc1nc(N)c2cnn(-c3ccccc3)c2n1)C(N)=O (centres undefined)	1.08	35.3	33	–
CCCCC(Sc1nc(S)c2cnn(-c3ccccc3)c2n1)C(N)=O (centres undefined)	37.2	–	> 270	52
CCC(Sc1nc(S)c2cnn(-c3ccccc3)c2n1)C(N)=O (centres undefined)	–	–	56	–
CCC(Sc1nc2c(cnn2-c2ccccc2)c(=S)[nH]1)C(N)=O (centres undefined)	155	8750	–	–
